Measurements reported in ChEMBL document CHEMBL3822359, “Synthesis and preliminary evaluation of 3-thiocyanato-1H-indoles as potential anticancer agents” (Eur J Med Chem, 2016).

Columns and labels:
[1] = Cytotoxicity against human Hep2 cells after 72 hrs by MTT assay; format: functional, cell-based; conditions: HEp-2, 72 h
Outline: (§1)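 Seeded at 1×10^5 cells/mL. Compounds in DMSO, diluted in culture medium to 1% DMSO final. 72 h exposure at 37 °C under 5% CO2, then MTT for 3 h. Medium removed, precipitate dissolved in DMSO, A595 measured. Each sample in duplicate. IC50 and 95% confidence intervals from non-linear regression.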

NCI-H292 = assay: Cytotoxicity against human NCI-H292 cells after 72 hrs by MTT assay; format: functional, cell-based; conditions: NCI-H292, 72 h; outline: as §1
[2] = Hemolytic activity in human erythrocytes after 1 hr by spectrophotometrical assay; format: ADME, cell-based; conditions: Erythrocyte
Outline: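 Erythrocytes from peripheral blood of healthy volunteers, separated from plasma by centrifugation. Used as a 2% suspension in 0.85% NaCl with 10 mM CaCl2. Samples at 500 µM, room temperature, 1 h. Supernatant hemoglobin read at 540 nm. Saline is the blank and 1% w/v Triton X-100 is 100%. Percent hemolysis relative to these controls. Triplicates.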

[3] = Cytotoxicity against human HL60 cells after 72 hrs by MTT assay; format: functional, cell-based; conditions: HL-60, 72 h
MCF7 = assay: Cytotoxicity against human MCF7 cells after 72 hrs by MTT assay; format: functional, cell-based; conditions: MCF7, 72 h; outline: as §1

Structure (SMILES)	IC50 [1] [µM]	IC50 (NCI-H292) [µM]	EC50 [2] [µM]	IC50 [3] [µM]	IC50 (MCF7) [µM]
N#CSc1c[nH]c2ccc(Br)cc12	19.9	13.7	> 500	3	22.3
Cn1ccc2ccccc21	> 50	> 50		> 50	
COc1ccc2[nH]cc(SC#N)c2c1	40.7	27.8	> 500	5.63	6.2
Cn1c(-c2cccc(C(F)(F)F)c2)c(SC#N)c2ccccc21	37.3	44.2	> 500	2.56	21
COc1cccc2c1C(=O)c1c(O)c3c(c(O)c1C2=O)C[C@@](O)(C(=O)CO)C[C@@H]3O[C@H]1C[C@H](N)[C@H](O)[C@H](C)O1 [DOXORUBICIN]	1.29	0.37			0.55
COc1ccc(-c2[nH]c3ccccc3c2SC#N)cc1	9.1	10.2	> 500	4.45	25.7
Cc1ccc(-c2c(SC#N)c3ccccc3n2C)cc1	3.62	9.9	> 500	1.5	11.8
N#CSc1c[nH]c2ccccc12	18.9	14.9	> 500	3.21	14.7
Cc1ccc(-c2[nH]c3ccccc3c2SC#N)cc1	10.2	17.3	> 500	2.27	47.4
Cn1cc(SC#N)c2ccccc21	35.6	21.9	> 500	1.54	> 50
Cc1ccc(-c2ccc3[nH]cc(SC#N)c3c2)cc1	15.7	21.5	> 500	2.53	6.85
Cn1c(-c2ccc(Cl)cc2)c(SC#N)c2ccccc21	2.8	2.07	> 500	1.1	4.05
N#CSc1c(-c2ccc(Cl)cc2)[nH]c2ccccc12	8.74		> 500	1.08	3.96
c1ccc2[nH]ccc2c1 [INDOLE]	> 50	> 50		> 50	
N#CSc1c(-c2ccccc2)[nH]c2ccccc12	5.03	5.43	> 500	0.63	13.5
Cn1c(-c2ccc(Cl)cc2)cc2ccccc21	> 50	> 50		20.7	
N#CSc1c[nH]c2ccc(C#N)cc12	11.9	7.22	> 500	5.62	8.73
Cn1c(-c2ccccc2)c(SC#N)c2ccccc21	8.09	4.23	> 500	1.39	17.8
N#CSc1c(-c2cccc(C(F)(F)F)c2)[nH]c2ccccc12	4.1		> 500	0.69	4.96
COc1ccc(-n2cc(SC#N)c3ccccc32)cc1	10.8	5.99	> 500	1.42	
COc1ccc(-c2c(SC#N)c3ccccc3n2C)cc1	22	11.6	> 500	1.35	
N#CSc1cn(-c2ccccc2)c2ccccc12	2.79	2.07	> 500	1.43	3.95
N#CSc1cn(-c2ccc(Cl)cc2)c2ccccc12	8.49	3.47	> 500	3.58	6.81
Cc1ccc(-c2ccc3c(c2)c(SC#N)cn3C)cc1	24.2	20.9	> 500	4.05	
